Data: ChEMBL document CHEMBL5678806, “NMS-P937, an orally available, specific small-molecule polo-like kinase 1 inhibitor with antitumor activity in solid and hematologic malignancies” (Mol Cancer Ther, 2012)
The source made the active and inactive calls. The rule behind the calls is not given here.

Columns and labels:
[1] = target: Ephrin type-B receptor 1 (Homo sapiens) (UniProt P54762); assay: Inhibition of N-terminal 6His-tagged recombinant human EphB1 (564 to end residues) expressed in baculovirus infected Sf21 cells assessed as residual activity at 0.1 uM relative to control
Chain of Ephrin type-B receptor 1 (Homo sapiens) (P54762 whole entry): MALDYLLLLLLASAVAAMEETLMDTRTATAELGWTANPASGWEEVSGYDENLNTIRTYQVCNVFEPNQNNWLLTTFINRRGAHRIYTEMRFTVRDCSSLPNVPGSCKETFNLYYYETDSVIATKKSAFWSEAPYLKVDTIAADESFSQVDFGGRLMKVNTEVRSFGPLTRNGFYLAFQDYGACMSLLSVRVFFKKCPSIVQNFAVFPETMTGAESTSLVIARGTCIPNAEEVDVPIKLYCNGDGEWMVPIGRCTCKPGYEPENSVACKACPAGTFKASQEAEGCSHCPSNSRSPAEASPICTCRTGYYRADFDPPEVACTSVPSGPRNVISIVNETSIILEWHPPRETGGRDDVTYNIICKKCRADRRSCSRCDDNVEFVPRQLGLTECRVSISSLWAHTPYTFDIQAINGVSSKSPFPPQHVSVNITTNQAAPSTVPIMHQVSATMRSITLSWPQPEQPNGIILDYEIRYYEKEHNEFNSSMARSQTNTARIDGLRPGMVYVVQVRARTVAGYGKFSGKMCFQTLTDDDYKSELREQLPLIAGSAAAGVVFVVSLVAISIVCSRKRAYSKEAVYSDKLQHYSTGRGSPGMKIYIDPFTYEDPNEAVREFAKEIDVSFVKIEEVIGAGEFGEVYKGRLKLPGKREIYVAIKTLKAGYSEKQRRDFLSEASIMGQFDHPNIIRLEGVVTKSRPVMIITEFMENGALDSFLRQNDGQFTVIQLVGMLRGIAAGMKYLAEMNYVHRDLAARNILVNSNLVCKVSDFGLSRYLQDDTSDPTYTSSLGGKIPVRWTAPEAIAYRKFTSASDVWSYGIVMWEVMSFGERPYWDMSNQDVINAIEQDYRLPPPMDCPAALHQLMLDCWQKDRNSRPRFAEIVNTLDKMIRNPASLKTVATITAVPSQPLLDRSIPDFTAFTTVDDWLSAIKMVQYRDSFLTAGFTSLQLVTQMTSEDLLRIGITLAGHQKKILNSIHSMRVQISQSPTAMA

HCT-116 = assay: Antiproliferative activity against human HCT-116 cells assessed as inhibition of cell growth incubated for 72 hrs by cell-titer glo assay; type: functional, cell-based; conditions: HCT-116, 72 h
Outline: (§1)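 Cells seeded at 10,000–30,000/cm² (adherent) or 100,000/mL (nonadherent) in medium with 10% fetal calf serum; after 24 h, treated in duplicate with serial dilutions for 72 h. Viable cell number read by CellTiter-Glo luminescence; IC50 from sigmoidal fit; at least two independent experiments.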

[2] = target: Mitogen-activated protein kinase kinase kinase 5 (Homo sapiens) (UniProt Q99683); assay: Inhibition of N-Terminal GST and C-terminal His6-tagged recombinant human ASK1 (649 to 946 residues) expressed in E. coli cell assessed as residual activity at 0.1 uM relative to control
[3] = Volume of distribution at steady state in male cynomolgus monkey at 5 mg/kg, iv by LC-MS analysis; type: ADME, organism-based, Macaca fascicularis; conditions: in vivo, read-out: Vdss
[4] = target: Serine/threonine-protein kinase ULK3 (Homo sapiens) (UniProt Q6PHR2); assay: Inhibition of N-terminal 6His-tagged recombinant human full-length ULK3 expressed in baculovirus infected Sf21 cells assessed as residual activity at 1 uM relative to control
1A9 = assay: Antiproliferative activity against human 1A9 cells assessed as inhibition of cell growth incubated for 72 hrs by cell-titer glo assay; type: functional, cell-based; conditions: 1A9, 72 h
Outline: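 Cells seeded 10,000–30,000/cm² (adherent) or 100,000/mL (suspension) in medium with 10% fetal calf serum; after 24 h treated in duplicate with serial dilutions for 72 h. Viable cells read by CellTiter-Glo luminescence; IC50 from sigmoidal fit; at least two independent experiments.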

LP-1 = assay: Antiproliferative activity against human LP-1 cells assessed as inhibition of cell growth incubated for 72 hrs by cell-titer glo assay; type: functional, cell-based; conditions: LP-1, 72 h; outline: as §1
[5] = target: Fibroblast growth factor receptor 4 (Homo sapiens) (UniProt P22455); assay: Inhibition of N-terminal His6-tagged recombinant human FGFR4 (442 to 755 residues) expressed in baculovirus infected Sf21 cells assessed as residual activity at 1 uM relative to control
[6] = target: Angiopoietin-1 receptor (Homo sapiens) (UniProt Q02763); assay: Inhibition of N-terminal His6-tagged recombinant human Tie2 (771 to end residues) expressed in baculovirus infected Sf21 cells assessed as residual activity at 1 uM relative to control
Chain of Angiopoietin-1 receptor (Homo sapiens) (Q02763 whole entry): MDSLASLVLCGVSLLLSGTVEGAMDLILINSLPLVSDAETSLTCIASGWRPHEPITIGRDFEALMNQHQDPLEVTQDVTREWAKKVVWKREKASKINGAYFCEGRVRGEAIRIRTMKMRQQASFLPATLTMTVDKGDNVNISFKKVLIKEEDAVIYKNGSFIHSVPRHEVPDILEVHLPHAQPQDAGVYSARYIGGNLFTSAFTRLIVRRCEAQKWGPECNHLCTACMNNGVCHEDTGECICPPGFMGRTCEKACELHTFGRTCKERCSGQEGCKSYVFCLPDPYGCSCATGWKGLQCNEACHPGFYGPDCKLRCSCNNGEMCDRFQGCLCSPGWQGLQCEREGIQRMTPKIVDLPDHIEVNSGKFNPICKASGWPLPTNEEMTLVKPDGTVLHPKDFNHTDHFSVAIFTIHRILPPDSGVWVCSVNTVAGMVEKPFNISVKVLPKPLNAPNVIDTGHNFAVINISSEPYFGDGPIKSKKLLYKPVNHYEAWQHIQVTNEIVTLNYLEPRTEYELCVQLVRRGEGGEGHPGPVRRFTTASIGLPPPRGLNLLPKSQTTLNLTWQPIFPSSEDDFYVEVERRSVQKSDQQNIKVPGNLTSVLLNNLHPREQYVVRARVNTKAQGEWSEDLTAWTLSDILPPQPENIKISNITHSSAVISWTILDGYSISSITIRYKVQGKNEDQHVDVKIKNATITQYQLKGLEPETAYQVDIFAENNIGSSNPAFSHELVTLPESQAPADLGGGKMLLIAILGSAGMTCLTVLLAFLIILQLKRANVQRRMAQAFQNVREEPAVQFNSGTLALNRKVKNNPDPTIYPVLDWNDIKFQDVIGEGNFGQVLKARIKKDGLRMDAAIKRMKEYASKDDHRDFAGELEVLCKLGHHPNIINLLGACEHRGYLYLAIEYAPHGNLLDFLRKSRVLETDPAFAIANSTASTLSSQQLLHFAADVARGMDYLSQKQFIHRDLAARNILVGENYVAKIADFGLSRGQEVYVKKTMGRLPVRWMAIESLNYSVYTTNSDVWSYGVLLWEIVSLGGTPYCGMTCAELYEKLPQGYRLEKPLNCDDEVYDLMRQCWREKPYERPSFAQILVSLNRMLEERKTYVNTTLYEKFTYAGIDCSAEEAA

[7] = target: Inhibitor of nuclear factor kappa-B kinase subunit beta (Homo sapiens) (UniProt O14920); assay: Inhibition of N-terminal His6 tagged recombinant full-length human IKKbeta expressed in baculovirus infected Sf21 cells assessed as residual activity at 1 uM relative to control
Chain of Inhibitor of nuclear factor kappa-B kinase subunit beta (Homo sapiens) (O14920 whole entry): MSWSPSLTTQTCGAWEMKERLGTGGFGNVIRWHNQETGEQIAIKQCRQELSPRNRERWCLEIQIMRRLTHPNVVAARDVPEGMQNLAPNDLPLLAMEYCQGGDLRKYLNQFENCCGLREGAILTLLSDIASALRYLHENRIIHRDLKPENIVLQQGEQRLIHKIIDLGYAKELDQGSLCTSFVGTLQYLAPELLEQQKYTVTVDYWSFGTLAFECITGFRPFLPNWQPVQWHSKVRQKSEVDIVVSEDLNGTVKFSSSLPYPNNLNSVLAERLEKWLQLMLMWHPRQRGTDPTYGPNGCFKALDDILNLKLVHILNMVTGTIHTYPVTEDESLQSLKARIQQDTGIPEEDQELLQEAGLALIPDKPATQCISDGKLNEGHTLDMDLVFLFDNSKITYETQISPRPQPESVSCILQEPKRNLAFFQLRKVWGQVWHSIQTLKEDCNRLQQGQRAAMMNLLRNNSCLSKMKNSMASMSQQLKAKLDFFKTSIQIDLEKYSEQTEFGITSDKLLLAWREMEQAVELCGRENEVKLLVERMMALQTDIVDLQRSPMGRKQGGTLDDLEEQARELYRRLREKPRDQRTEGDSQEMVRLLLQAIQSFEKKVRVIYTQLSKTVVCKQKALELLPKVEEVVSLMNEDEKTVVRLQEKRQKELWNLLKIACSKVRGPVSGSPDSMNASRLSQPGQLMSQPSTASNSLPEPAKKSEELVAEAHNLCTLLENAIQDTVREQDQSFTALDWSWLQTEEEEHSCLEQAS

[8] = target: Serine/threonine-protein kinase STK11 (Homo sapiens) (UniProt Q15831); assay: Inhibition of N-terminal 6His-tagged recombinant full-length human LKB1 expressed in Sf21 cells assessed as residual activity at 0.1 uM relative to control
Chain of Serine/threonine-protein kinase STK11 (Homo sapiens) (Q15831 whole entry): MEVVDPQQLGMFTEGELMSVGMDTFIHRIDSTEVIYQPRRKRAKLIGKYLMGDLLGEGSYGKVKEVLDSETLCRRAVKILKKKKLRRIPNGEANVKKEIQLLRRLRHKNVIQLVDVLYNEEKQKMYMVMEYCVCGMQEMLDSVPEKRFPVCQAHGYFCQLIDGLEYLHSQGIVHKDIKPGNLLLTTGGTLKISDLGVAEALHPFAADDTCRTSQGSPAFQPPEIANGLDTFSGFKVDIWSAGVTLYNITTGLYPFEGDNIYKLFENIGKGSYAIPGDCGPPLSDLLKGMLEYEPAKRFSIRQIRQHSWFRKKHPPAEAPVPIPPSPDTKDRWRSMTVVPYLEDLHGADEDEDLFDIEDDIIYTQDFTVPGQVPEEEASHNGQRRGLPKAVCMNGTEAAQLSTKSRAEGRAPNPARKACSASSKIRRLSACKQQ

[9] = target: Protein kinase C delta type (Homo sapiens) (UniProt Q05655); assay: Inhibition of N-terminal His6-tagged recombinant human PKCdelta (2 to end residues) expressed in Sf21 cells assessed as residual activity at 1 uM relative to control
A2780 = assay: Induction of apoptosis in human A2780 cells assessed as PARP cleavage at 0.02 to 0.2 micromol/L incubated for 24 hrs by Western blotting analysis; type: functional, cell-based; conditions: dose 0.02-0.2 µmol/L
[10] = target: Serine/threonine-protein kinase tousled-like 2 (Homo sapiens, UniProt Q86UE8); assay: Inhibition of N-terminal 6His-tagged recombinant human TLK2 (388 to end residues) expressed in baculovirus infected Sf21 cells assessed as residual activity at 0.1 uM relative to control
[11] = Half-life in Beagle dog at 5 mg/kg, po by LC-MS analysis; type: ADME, organism-based, Canis lupus familiaris; conditions: in vivo
IGROV-1 = assay: Antiproliferative activity against human IGROV-1 cells assessed as inhibition of cell growth incubated for 72 hrs by cell-titer glo assay; type: functional, cell-based; conditions: IGROV-1, 72 h; outline: as §1
[12] = target: Calcium/calmodulin-dependent protein kinase type II subunit delta (Homo sapiens) (UniProt Q13557); assay: Inhibition of recombinant full length human CaMKIIdelta assessed as residual activity at 1 uM relative to control
Chain of Calcium/calmodulin-dependent protein kinase type II subunit delta (Homo sapiens) (Q13557 whole entry): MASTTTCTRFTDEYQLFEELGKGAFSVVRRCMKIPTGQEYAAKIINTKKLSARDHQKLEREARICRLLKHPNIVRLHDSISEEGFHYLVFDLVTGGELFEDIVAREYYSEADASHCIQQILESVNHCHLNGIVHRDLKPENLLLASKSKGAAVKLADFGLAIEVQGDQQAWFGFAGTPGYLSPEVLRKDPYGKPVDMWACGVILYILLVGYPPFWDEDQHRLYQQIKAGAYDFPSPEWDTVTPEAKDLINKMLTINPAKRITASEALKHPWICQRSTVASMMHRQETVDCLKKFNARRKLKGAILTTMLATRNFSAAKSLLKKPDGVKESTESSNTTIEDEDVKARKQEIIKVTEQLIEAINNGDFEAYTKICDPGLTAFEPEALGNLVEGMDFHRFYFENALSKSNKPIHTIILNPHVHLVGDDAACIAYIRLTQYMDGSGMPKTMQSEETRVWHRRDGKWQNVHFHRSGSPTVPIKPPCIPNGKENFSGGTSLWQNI

[13] = target: Tyrosine-protein kinase Fgr (Homo sapiens) (UniProt P09769); assay: Inhibition of N-terminal His6-tagged recombinant human Fgr (2 to end residues) expressed in baculovirus infected Sf21 cells assessed as residual activity at 0.1 uM relative to control
HCC1937 = assay: Antiproliferative activity against human HCC1937 cells assessed as inhibition of cell growth incubated for 72 hrs by cell-titer glo assay; type: functional, cell-based; conditions: HCC1937, 72 h; outline: as §1
[14] = target: ALK tyrosine kinase receptor (Homo sapiens) (UniProt Q9UM73); assay: Inhibition of N-terminal His6-tagged recombinant human ALK (1058 to end residues) expressed in baculovirus infected Sf21 cells assessed as residual activity at 1 uM relative to control
NHDF = assay: Cytotoxicity against human NHDF cells assessed as reduction in cell number at 0.5 to 1 uM incubated for 8 hrs followed by compound washout and measured after 24 to 48 hrs by cell titer glow assay; type: toxicity, cell-based; conditions: dose 0.5-1 µM
HCC78 = assay: Antiproliferative activity against human HCC78 cells assessed as inhibition of cell growth incubated for 72 hrs by cell-titer glo assay; type: functional, cell-based; conditions: HCC78, 72 h; outline: as §1
[15] = Volume of distribution at steady state in nu/nu mouse at 10 mg/kg, iv by LC-MS analysis; type: ADME, organism-based; conditions: in vivo, read-out: Vdss
[16] = target: BDNF/NT-3 growth factors receptor (Homo sapiens) (UniProt Q16620); assay: Inhibition of N-terminal His6 tagged recombinant human TrkB (455 to end residues) expressed in baculovirus infected Sf21 cells assessed as residual activity at 0.1 uM relative to control
Chain of BDNF/NT-3 growth factors receptor (Homo sapiens) (Q16620 32-822 limits assumed): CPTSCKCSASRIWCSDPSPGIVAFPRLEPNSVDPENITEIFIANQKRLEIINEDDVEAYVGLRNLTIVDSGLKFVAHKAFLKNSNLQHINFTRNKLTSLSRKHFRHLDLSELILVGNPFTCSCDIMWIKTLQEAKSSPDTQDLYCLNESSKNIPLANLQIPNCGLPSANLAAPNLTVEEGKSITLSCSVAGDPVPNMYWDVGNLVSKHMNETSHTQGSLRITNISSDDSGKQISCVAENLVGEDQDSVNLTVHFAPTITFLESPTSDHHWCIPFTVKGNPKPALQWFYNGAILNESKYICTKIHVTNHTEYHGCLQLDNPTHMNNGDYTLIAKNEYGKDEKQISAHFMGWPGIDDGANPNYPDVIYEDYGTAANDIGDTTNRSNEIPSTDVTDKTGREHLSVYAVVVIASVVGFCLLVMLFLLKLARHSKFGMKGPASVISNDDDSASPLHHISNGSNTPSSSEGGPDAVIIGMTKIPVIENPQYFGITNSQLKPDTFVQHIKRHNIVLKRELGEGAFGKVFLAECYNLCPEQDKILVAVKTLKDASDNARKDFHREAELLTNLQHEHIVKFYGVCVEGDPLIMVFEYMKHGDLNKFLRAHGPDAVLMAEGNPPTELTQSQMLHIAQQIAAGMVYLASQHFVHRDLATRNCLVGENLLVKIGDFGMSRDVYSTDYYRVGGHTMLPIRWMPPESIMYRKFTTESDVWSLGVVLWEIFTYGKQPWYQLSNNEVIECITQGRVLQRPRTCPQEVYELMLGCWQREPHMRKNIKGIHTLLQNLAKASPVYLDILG

[17] = target: Tyrosine-protein kinase receptor TYRO3 (Homo sapiens) (UniProt Q06418); assay: Inhibition of N-terminal His6-tagged recombinant human Rse (451 to end residues) expressed in baculovirus infected Sf21 cells assessed as residual activity at 0.1 uM relative to control
U-937 = assay: Antiproliferative activity against human U-937 cells assessed as inhibition of cell growth incubated for 72 hrs by cell-titer glo assay; type: functional, cell-based; conditions: U-937, 72 h
LS174T = assay: Antiproliferative activity against human LS174T cells assessed as inhibition of cell growth incubated for 72 hrs by cell-titer glo assay; type: functional, cell-based; outline: as §1
[18] = target: Serine/threonine-protein kinase pim-2 (Homo sapiens, UniProt Q9P1W9); assay: Inhibition of PIM2 (unknown origin) in presence of [gamma-33P]ATP
Chain of Serine/threonine-protein kinase pim-2 (Q9P1W9 whole entry): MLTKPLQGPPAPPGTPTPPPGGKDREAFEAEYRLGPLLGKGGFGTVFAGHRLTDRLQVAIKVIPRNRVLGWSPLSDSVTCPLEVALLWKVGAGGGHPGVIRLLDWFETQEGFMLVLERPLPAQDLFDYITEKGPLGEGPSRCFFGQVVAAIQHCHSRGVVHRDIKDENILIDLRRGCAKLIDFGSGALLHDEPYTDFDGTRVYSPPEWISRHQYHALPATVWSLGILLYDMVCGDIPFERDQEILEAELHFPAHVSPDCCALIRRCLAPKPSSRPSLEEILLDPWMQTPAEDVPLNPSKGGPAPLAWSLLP

In the case of `CN1CCN(c2ccc(OC(F)(F)F)c(Nc3ncc4c(n3)-c3c(c(C(N)=O)nn3CCO)CC4)c2)CC1` [ONVANSERTIB], the Activity [1] is reported as 69%, the IC50 (HCT-116) is reported as 86 nM and the Activity [2] is reported as 123%. The Vd [3] was 2.9 L/kg, the Activity [4] was 127% and the IC50 (1A9) was 62 nM. For the same molecule, the IC50 (LP-1) was 59 nM, the Activity [5] was 90% and the Activity [6] was 114%. The Activity [7] was 127%, the Activity [8] was 113% and the Activity [9] was 93%. The Activity (A2780) was “Active”, the Activity [10] was 182% and the half-life [11] was 4.6 h. For the same molecule, the IC50 (IGROV-1) was 54 nM, the Activity [12] was 74% and the Activity [13] was 93%. For the same molecule, the IC50 (HCC1937) was 595 nM, the Activity [14] was 133% and the Activity (NHDF) was “Toxic”. For the same molecule, the IC50 (HCC78) was 340 nM, the Vd [15] was 1.7 L/kg and the Activity [16] was 145%. It also gave an Activity [17] of 137%, an IC50 (U-937) of 41 nM and an IC50 (LS174T) of 164 nM. The IC50 [18] was over 10000 nM.
